Test results: ChEMBL document CHEMBL4024748, “Development of Potent Type I Protein Arginine Methyltransferase (PRMT) Inhibitors of Leukemia Cell Proliferation” (J Med Chem, 2017)
The source made the active and inactive calls. No cut-off for these calls is given here.

Key:
THP-1 = experiment: Cytotoxicity against human THP1 cells assessed as decrease in cell viability after 96 hrs by Cell-Titer Glo assay; type: functional, cell-based
Procedure, shortened: (§1)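 Cells kept at 37°C, 5% CO2, exposed to compound or DMSO control for 96 h. Viability read by CellTiter-Glo luminescence after 2 min shaking to lyse and 10 min at room temperature. Triplicate wells, normalised to control cells. For long-term growth, log-phase seeding densities; cells counted and replated to the starting density with fresh compound on days 4 and 8.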

[1] = target: DNMT3A2/3L complex (Homo sapiens) (UniProt Q9Y6K1+Q9UJW3); experiment: Inhibition of DNMT3A/3L (unknown origin) at 100 uM incubated for 15 mins followed by substrate addition measured after 60 mins by radioisotope assay; type: protein-complex assay
MV4-11 [2] = experiment: Induction of apoptosis in human MV4-11 cells after 96 hrs by annexin V-FITC/propidium iodide staining-based flow cytometric method; type: functional, cell-based
Procedure, shortened: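 MV4-11 cells in 6-well plates with compound or DMSO control, harvested at 96 h. Stained with an Annexin V-FITC apoptosis detection kit and analysed by flow cytometry. Mean ± SD of three replicates.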

[3] = target: Histone-lysine N-methyltransferase EZH2 (Homo sapiens) (UniProt Q15910); experiment: Inhibition of EZH2 (unknown origin) at 50 uM incubated for 15 mins followed by substrate addition measured after 60 mins by radioisotope assay
[4] = target: Histone-lysine N-methyltransferase EHMT2 (Homo sapiens) (UniProt Q96KQ7); experiment: Inhibition of G9a (unknown origin) at 50 uM incubated for 15 mins followed by substrate addition measured after 60 mins by AlphaLisa method
Procedure, shortened: (§2)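 AlphaLISA. Enzyme and substrate in 1x assay buffer, compound at 1% DMSO final. Enzyme preincubated with compound 15 min at room temperature, then substrate added. Reaction 60 min at room temperature, then bead mix added and incubated 60 min under subdued light before signal read.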

[5] = Cytotoxicity against human HUV-EC-C cells assessed as decrease in cell viability at 6.25 to 25 uM after 96 hrs by Cell-Titer Glo assay; type: cell-based
Procedure, shortened: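 Normal HUV-EC-C, MRC-5 and RCTEC cells at 37°C, 5% CO2, given compound or DMSO control for 96 h. Viability by CellTiter-Glo luminescence after 2 min shaking and 10 min at room temperature. Triplicate wells, normalised to control cells.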

MV4-11 [6] = experiment: Antiproliferative activity against human MV4-11 cells assessed as decrease in cell viability measured at day 12 by Cell-Titer Glo assay; type: functional, cell-based; details: MV4-11, 288 h; procedure, shortened: as §1
[7] = target: Histone-lysine N-methyltransferase, H3 lysine-79 specific (Homo sapiens) (UniProt Q8TEK3); experiment: Inhibition of DOT1L (unknown origin) at 50 uM incubated for 15 mins followed by substrate addition measured after 60 mins by Alpha screen assay
Procedure, shortened: (§3)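 DOT1L by AlphaScreen. Enzyme and substrate in 1x assay buffer, compound at 1% DMSO final. Enzyme preincubated with compound 15 min at room temperature, substrate added, reaction 60 min at room temperature. Acceptor/donor bead mix added and incubated 60 min at room temperature under subdued light.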

[8] = target: Protein arginine N-methyltransferase 5 (Homo sapiens, UniProt O14744); experiment: Inhibition of PRMT5 (unknown origin) incubated for 15 mins followed by substrate addition measured after 60 mins by AlphaLisa method; procedure, shortened: as §2
[9] = target: T1, Protein arginine N-methyltransferase 1 (Rattus norvegicus, UniProt Q63009); experiment: Inhibition of rat His-tagged PRMT1 (11 to 353 residues) expressed in Escherichia coli BL21(DE3) incubated for 15 mins followed by substrate addition measured after 60 mins by AlphaLisa method
Procedure, shortened: (§4)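 AlphaLISA IC50 run. Compound dispensed to 1% DMSO final, enzyme in 1x assay buffer preincubated 15 min at room temperature. Substrate added and reacted 60 min at RT, then AlphaLISA bead mix added for 60 min at RT in subdued light. IC50 taken from the dose-response fit.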

RCH-ACV = experiment: Cytotoxicity against human RCH-ACV cells assessed as decrease in cell viability after 96 hrs by Cell-Titer Glo assay; type: functional, cell-based; procedure, shortened: as §1
[10] = target: Histone-lysine N-methyltransferase, H3 lysine-79 specific (Homo sapiens) (UniProt Q8TEK3); experiment: Inhibition of DOT1L (unknown origin) at 100 uM incubated for 15 mins followed by substrate addition measured after 60 mins by Alpha screen assay; procedure, shortened: as §3
[11] = target: Protein arginine N-methyltransferase 1 (Homo sapiens) (UniProt Q99873); experiment: Inhibition of PRMT1 in human MV411 cells assessed as reduction in ADMA levels after 48 hrs by Western blot analysis; type: cell-based
Procedure, shortened: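 MV4-11 cells treated with compound for 48 h. ADMA, SDMA and H4R3me2a read by western blot. Blots blocked in 5% nonfat milk in PBST, primary antibodies overnight at 4°C, HRP anti-rabbit secondary at 1:10000 for 1 h.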

[12] = target: Protein arginine N-methyltransferase 1 (Rattus norvegicus) (UniProt Q63009); experiment: Uncompetitive inhibition of rat His-tagged PRMT1 (11 to 353 residues) expressed in Escherichia coli BL21(DE3) using biotinylated H4 peptide (1 to 21 residues) as substrate in presence of varying concentrations of [3H]SAM
Procedure, shortened: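 Kinetic mode-of-action study using the radiolabel method with His6-rPRMT1(11–353). IC50 measured at varied peptide substrate or varied SAM concentrations, with the other component fixed. 15 min enzyme–compound preincubation, then 60 min reaction at RT with [3H]-SAM, Flashplate capture and Microbeta counting.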

[13] = target: Protein arginine N-methyltransferase 8 (Homo sapiens, UniProt Q9NR22); experiment: Inhibition of PRMT8 (unknown origin) incubated for 15 mins followed by substrate addition measured after 60 mins by AlphaLisa method; procedure, shortened: as §4
[14] = target: Histone-lysine N-methyltransferase 2A (Homo sapiens) (UniProt Q03164); experiment: Inhibition of MLL1 (unknown origin) at 100 uM incubated for 15 mins followed by substrate addition measured after 60 mins by AlphaLisa method; procedure, shortened: as §2
[15] = target: T1, Protein arginine N-methyltransferase 1; experiment: Inhibition of rat His-tagged PRMT1 (11 to 353 residues) expressed in Escherichia coli BL21(DE3) using biotinylated H4 peptide (1 to 21 residues) as substrate preincubated for 15 mins followed by substrate addition measured after 60 mins in presence of [3H]SAM by microbeta counting method
Procedure, shortened: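 Radiometric assay in modified Tris buffer. His6-rPRMT1(11–353) preincubated with compound 15 min at RT, then substrate and [3H]-SAM added. Reaction 60 min at RT, stopped with cold stop solution, transferred to Flashplate for 60 min, washed with water/0.1% Tween-20, counted on Microbeta. IC50 from curve fit.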

MV4-11 [16] = experiment: Upregulation of MNDA mRNA levels in human MV4-11 cells by qRT-PCR analysis; type: functional, cell-based
Procedure, shortened: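 Treated MV4-11 cells analysed by SYBR Green qRT-PCR, with B2M as internal control. Fold change calculated by the ΔΔCt method. Samples run in triplicate and reported as mean ± SD.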

[17] = target: Histone-lysine N-methyltransferase 2A (Homo sapiens) (UniProt Q03164); experiment: Inhibition of MLL1 (unknown origin) at 50 uM incubated for 15 mins followed by substrate addition measured after 60 mins by AlphaLisa method; procedure, shortened: as §2
MV4-11 [18] = experiment: Antiproliferative activity against human MV4-11 cells assessed as decrease in cell viability at 0.1 to 1000 uM by Cell-Titer Glo assay; type: functional, cell-based; details: TDE = time-dependent effect; procedure, shortened: as §1

T1 sequence (Q63009 whole entry, the tested form may be a part): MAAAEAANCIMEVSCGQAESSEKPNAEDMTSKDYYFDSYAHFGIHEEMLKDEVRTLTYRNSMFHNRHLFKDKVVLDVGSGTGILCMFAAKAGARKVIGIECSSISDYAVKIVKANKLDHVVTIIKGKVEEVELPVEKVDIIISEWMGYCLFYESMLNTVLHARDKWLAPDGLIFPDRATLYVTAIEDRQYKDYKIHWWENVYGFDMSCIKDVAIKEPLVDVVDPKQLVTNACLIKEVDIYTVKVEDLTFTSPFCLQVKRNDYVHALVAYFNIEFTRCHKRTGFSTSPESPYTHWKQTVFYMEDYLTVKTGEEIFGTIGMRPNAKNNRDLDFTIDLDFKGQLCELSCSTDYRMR
Sequence of Histone-lysine N-methyltransferase 2A (Homo sapiens) (Q03164 1-2718 limits assumed): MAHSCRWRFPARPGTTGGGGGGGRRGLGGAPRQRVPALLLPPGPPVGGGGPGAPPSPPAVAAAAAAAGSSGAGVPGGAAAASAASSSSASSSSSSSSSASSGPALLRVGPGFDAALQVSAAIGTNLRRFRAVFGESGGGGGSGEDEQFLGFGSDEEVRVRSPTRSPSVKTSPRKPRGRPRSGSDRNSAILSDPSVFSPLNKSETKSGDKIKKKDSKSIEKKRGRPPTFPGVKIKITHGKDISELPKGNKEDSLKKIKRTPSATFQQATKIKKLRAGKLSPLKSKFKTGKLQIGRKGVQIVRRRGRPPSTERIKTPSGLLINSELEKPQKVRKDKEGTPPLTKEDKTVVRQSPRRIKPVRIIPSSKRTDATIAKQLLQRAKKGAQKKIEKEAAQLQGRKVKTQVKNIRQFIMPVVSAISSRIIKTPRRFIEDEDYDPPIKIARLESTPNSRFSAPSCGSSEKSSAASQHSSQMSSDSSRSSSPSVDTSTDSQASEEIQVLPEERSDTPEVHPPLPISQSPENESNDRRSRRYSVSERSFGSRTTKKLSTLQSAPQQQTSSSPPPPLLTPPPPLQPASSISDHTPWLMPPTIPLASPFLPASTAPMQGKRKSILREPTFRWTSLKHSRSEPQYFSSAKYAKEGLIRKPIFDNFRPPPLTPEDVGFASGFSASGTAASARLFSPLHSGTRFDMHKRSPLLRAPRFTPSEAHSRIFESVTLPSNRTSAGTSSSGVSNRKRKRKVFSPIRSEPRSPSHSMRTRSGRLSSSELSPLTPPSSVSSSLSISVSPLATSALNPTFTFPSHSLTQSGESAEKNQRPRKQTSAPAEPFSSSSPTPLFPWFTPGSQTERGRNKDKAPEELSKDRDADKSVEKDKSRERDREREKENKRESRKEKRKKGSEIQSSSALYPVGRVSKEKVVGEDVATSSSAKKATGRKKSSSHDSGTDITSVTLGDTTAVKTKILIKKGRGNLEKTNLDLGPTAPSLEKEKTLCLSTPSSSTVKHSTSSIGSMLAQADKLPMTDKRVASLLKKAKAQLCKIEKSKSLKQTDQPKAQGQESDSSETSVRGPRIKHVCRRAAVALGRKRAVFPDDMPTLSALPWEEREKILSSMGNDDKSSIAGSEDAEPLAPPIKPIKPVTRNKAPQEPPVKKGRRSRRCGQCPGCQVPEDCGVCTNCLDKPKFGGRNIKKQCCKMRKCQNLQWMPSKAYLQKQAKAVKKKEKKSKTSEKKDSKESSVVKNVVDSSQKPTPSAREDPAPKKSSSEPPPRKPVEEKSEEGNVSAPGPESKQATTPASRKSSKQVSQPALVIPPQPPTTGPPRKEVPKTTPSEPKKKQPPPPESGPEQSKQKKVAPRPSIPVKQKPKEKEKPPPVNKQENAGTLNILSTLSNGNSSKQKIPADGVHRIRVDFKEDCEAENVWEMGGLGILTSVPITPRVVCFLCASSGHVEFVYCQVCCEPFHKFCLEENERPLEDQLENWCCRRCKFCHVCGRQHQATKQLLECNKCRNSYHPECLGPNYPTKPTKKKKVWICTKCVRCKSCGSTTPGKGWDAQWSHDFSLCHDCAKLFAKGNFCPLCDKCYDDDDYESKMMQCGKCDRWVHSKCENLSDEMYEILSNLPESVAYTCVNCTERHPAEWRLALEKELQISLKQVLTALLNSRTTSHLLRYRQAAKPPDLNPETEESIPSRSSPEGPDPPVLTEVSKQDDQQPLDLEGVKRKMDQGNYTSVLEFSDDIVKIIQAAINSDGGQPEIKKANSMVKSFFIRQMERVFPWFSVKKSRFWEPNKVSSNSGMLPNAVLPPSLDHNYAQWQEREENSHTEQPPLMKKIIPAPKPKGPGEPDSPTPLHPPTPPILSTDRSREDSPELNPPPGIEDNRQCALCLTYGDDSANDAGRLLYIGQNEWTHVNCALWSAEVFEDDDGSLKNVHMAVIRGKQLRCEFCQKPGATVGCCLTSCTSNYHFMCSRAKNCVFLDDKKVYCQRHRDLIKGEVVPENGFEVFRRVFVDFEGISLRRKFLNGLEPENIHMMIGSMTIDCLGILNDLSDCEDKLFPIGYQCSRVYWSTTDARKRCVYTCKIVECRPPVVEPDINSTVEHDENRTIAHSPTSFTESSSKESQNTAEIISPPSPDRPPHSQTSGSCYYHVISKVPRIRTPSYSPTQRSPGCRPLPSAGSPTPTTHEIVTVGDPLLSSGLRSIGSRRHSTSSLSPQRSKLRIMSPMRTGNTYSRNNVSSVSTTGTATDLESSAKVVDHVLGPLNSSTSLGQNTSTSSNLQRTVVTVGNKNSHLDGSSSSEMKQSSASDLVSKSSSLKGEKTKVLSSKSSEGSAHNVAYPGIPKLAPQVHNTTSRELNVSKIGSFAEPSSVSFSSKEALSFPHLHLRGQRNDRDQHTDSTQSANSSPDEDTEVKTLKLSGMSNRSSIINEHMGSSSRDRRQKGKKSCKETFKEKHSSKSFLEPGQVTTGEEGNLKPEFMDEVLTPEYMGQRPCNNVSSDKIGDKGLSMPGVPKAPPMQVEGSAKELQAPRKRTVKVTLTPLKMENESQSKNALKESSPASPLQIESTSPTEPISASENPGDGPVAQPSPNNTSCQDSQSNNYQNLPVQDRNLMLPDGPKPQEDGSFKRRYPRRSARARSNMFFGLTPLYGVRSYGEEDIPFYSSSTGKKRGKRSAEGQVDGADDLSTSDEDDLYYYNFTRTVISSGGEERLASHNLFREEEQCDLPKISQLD
Sequence of Histone-lysine N-methyltransferase 2A (Homo sapiens) (Q03164 2719-3969 limits assumed): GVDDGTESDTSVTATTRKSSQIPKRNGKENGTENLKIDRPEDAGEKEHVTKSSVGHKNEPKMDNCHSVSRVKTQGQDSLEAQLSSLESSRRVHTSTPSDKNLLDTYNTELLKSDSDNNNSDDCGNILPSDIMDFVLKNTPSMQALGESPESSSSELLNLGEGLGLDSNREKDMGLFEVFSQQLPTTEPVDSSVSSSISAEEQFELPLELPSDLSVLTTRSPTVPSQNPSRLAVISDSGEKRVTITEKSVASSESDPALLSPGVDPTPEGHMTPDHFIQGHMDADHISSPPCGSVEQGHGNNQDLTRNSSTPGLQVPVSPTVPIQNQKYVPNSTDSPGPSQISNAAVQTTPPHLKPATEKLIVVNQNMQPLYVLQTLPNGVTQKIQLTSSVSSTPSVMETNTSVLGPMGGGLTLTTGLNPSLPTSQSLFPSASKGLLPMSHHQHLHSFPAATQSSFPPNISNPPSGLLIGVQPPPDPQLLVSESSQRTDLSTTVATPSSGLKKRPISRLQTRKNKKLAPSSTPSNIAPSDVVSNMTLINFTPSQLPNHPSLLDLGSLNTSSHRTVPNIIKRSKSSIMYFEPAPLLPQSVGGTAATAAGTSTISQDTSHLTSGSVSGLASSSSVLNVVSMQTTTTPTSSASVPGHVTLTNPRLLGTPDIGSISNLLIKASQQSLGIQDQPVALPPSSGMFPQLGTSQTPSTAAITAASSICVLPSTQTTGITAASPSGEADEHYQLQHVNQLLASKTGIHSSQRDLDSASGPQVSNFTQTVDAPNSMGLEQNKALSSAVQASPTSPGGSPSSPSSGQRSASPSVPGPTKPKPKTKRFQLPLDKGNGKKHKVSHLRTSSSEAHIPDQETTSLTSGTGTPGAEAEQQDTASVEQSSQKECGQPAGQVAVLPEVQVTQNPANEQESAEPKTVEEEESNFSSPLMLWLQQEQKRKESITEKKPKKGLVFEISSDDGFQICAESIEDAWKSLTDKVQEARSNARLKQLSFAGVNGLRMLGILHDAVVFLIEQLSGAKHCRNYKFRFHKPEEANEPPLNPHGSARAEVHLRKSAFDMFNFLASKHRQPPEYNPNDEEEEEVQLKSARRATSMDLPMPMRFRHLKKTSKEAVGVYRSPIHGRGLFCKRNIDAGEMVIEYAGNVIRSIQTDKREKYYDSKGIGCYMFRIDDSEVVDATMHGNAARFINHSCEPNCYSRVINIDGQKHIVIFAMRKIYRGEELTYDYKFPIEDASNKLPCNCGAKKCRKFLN
Sequence of Histone-lysine N-methyltransferase EZH2 (Homo sapiens) (Q15910 whole entry, looked up): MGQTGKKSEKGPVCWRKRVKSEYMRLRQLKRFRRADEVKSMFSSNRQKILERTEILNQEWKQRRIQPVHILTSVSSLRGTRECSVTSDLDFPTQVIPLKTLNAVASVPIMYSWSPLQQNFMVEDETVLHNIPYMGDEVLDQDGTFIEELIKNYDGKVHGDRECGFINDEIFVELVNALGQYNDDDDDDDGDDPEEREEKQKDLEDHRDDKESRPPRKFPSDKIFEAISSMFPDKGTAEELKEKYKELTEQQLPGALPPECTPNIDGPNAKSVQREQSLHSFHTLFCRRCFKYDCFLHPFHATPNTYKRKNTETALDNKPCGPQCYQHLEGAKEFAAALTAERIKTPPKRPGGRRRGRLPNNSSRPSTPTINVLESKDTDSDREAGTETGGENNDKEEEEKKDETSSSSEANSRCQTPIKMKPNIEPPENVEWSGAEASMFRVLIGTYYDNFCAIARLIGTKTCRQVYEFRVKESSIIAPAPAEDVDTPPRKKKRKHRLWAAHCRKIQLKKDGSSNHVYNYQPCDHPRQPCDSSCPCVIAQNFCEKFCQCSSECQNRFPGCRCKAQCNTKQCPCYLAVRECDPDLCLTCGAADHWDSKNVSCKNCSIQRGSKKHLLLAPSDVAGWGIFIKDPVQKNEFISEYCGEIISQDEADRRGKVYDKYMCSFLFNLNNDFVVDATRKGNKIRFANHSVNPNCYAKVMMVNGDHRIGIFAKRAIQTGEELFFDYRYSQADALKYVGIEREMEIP
Sequence of Protein arginine N-methyltransferase 1 (Rattus norvegicus) (Q63009 whole entry, looked up, the tested form may be a part): as the sequence (Q63009 whole entry, the tested form may be a part) above

- inhibition [1]: Active
- inhibition [3]: Active
- inhibition [4]: Active
- IC50 (MV4-11 [6]): 810 nM
- inhibition [7]: Active
- IC50 [8]: > 100000 nM
- IC50 [9]: 1.1 nM
- inhibition [10]: Active
- inhibition [11]: Dose-dependent effect
- inhibition [12]: Active
- IC50 [13]: 1.1 nM
- inhibition [14]: Active
- IC50 [15]: 5.3 nM
- inhibition [17]: Active
SMILES: CN(CCN)Cc1ccccc1Sc1ccccc1Cl
- Activity (THP-1): Dose-dependent effect
- Activity (MV4-11 [2]): Dose-dependent effect
- Activity [5]: Non-Toxic
- Activity (RCH-ACV): Dose-dependent effect
- Activity (MV4-11 [16]): Active
- Activity (MV4-11 [18]): Tde
